Experiments:
Assay type in all cases: cell-based
[1] = tested on: HeLa (human cervical cancer cells); experiment: MTT cytotoxicity assay, HeLa cells; conditions: 48 h, read-out: IC50 ± SD HeLa
Method in brief: (§1)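 Cells exposed to test compounds for 48 h; viability read by MTT. IC50 computed from triplicate experiments and reported as mean ± SD, with paclitaxel as positive control. BEAS-2B normal lung epithelial cells assayed alongside the cancer lines.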

[2] = tested on: BEAS-2B (normal human lung epithelial cells); experiment: MTT cytotoxicity assay, BEAS-2B normal cells; conditions: 48 h, read-out: IC50 ± SD BEAS-2B
Method in brief: as §1

MCF-7 (breast cancer) = experiment: MTT cytotoxicity assay, MCF-7 cells; conditions: Homo sapiens, MCF7, 48 h, read-out: IC50 ± SD MCF-7
Method in brief: as §1

[3] = tested on: A549 (non-small lung carcinoma) cells; experiment: MTT cytotoxicity assay, A549 cells; conditions: Homo sapiens, A549, 48 h, read-out: IC50 ± SD A549
Method in brief: as §1

SMILES | IC50 [1] | IC50 [2] | IC50 (MCF-7 (breast cancer)) | IC50 [3]
C[C@]12CC[C@H](O)C[C@H]1CC[C@@H]1[C@@H]2C[C@@H](O)[C@]2(C)[C@@H](C3=CC(=O)OC3)CC[C@]12O [Compound 6, digoxigenin] | 770 ± 230 nM | 2580 ± 110 nM | 1440 ± 10 nM | 1280 ± 230 nM
CC(=O)O[C@H]1C[C@H](O[C@H]2[C@@H](O)C[C@H](O[C@H]3[C@@H](O)C[C@H](O[C@H]4CC[C@@]5(C)[C@H](CC[C@@H]6[C@@H]5C[C@@H](O)[C@]5(C)[C@@H](C7=CC(=O)OC7)CC[C@]65O)C4)O[C@@H]3C)O[C@@H]2C)O[C@H](C)[C@H]1O [Compound 8, acetyldigoxin] | 130 ± 7 nM | 250 ± 60 nM | 190 ± 60 nM | 150 ± 10 nM
CC(=O)O[C@H]1C[C@H](O[C@H]2[C@@H](O)C[C@H](O[C@H]3[C@@H](O)C[C@H](O[C@H]4CC[C@@]5(C)[C@H](CC[C@@H]6[C@@H]5C[C@@H](O)[C@]5(C)[C@@H](C7=CC(=O)OC7)CC[C@]65O)C4)O[C@@H]3C)O[C@@H]2C)O[C@H](C)[C@H]1O[C@@H]1O[C@H](CO)[C@@H](O)[C@H](O)[C@H]1O [Compound 9, lanatoside C] | 130 ± 13 nM | 370 ± 100 nM | 240 ± 110 nM | 190 ± 30 nM
CC(=O)O[C@H]1C(=O)[C@@]2(C)[C@H]([C@H](OC(=O)c3ccccc3)[C@]3(O)C[C@H](OC(=O)[C@H](O)[C@@H](NC(=O)c4ccccc4)c4ccccc4)C(C)=C1C3(C)C)[C@]1(OC(C)=O)CO[C@@H]1C[C@@H]2O [Paclitaxel, reference compound] | 20 ± 10 nM | 130 ± 30 nM | 110 ± 50 nM | 60 ± 40 nM
